A selection: hits, their analogues and other compounds. The true share with any hit is near 5.1%.
STAT3 inh: reduces IL-6 driven STAT3 reporter signal | hit rate 0.89% among 190,000 | U3A cells, IL-6 STAT3-luciferase reporter, luminescence; host cell line lacks STAT1 | inhibition, % at 5.5 µM;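 active = inhibition above the mean inhibition across all screened compounds plus 3 SD, cut at about 44% in these data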;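 also: 0% = DMSO only wells and 100% = 100 µM nifuroxazide control wells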
STAT1 act-1: activators of IFN-gamma induced STAT1 signaling; NIH 3T3 STAT1-luciferase reporter, luminescence; 100% = IFN-gamma alone, no compound; activation (% of control), % at 5.5 µM; hit rate 2.6% among 200,000;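 active = activation above the screen-wide mean activation plus 3 SD, cut at about 130% in these data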;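 also: raw ratio to IFN-gamma control signal so 100% means no change and 0% no light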
NF-kB expr up: raises NF-kB expression in human neuronal cells; NF-kB reporter expression; active compounds read high; fold change at 12.5 µM; hit rate 1.6% among 190,000; in the data active = fold change above about 3.3
STAT1 blocker: STAT1 signaling inhibition | NIH 3T3 STAT1-luciferase reporter, IFN-gamma, luminescence | inhibition, % at 5.5 µM | hit rate 0.35% among 200,000;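 active = inhibition above a set limit, the mean inhibition across all tested compounds plus 3 SD, cut at about 34% in these data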;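 also: 0% = IFN-gamma with DMSO and 100% = IFN-gamma with 300 µM nifuroxazide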
STAT3 act-1: STAT3 signaling activation; U3A cells, IL-6 STAT3-luciferase reporter, luminescence; 100% = signal with IL-6 EC80 alone; activation (% of control), % at 5.6 µM; hit rate 0.91% among 190,000;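 active = activation above the screen-wide mean of compound activation plus 3 SD, cut at about 130% in these data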;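 also: 0% = background luminescence of wells with medium and substrate only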
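Material: human STAT1-deficient U3A cells with stable STAT3-luciferase reporter / Probe or stimulus: IL-6 stimulus at 33 ng/mL final / Schedule: 1 h compound pre-exposure, 6 h IL-6 stimulation, 37 °C / Technique: luminescence / Read-out basis: percent of IL-6-only median luminescence / Control set: IL-6-only high control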
APP 5'UTR act: APP 5'UTR luciferase reporter activation; hit rate 1% among 190,000; SH-SY5Y APP 5'UTR luciferase reporter, luminescence; zero percent = DMSO vehicle wells; activation, % at 2 µM; AID 1276;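 active = activation above a set limit, based on mean plus 3 SD of controls, cut at about 140% in these data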
STAT3 act-2: STAT3 activation, confirmation assay. AID 1267. U3A STAT3-luciferase reporter, IL-6 potentiation, luminescence; U3A cells lack STAT1; 100 means same as IL-6 alone. shares compounds with STAT3 act-1. hit rate 64% among 1,200. potentiation (% of control), % at 5.7 µM;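 active = percent activation of the STAT3 luciferase reporter above a set limit taken from the earlier primary screen, cut at about 130% in these data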;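 also: 0% = background signal of medium plus substrate and 100% = median of IL-6 with DMSO wells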
NFkB act 2: counter-screen for STAT3 activators: NF-kappaB activation; human cells, NF-kappaB reporter activation; shares compounds with STAT3 act-1; AID 1309; activation (% of control), % at 5.7 µM; hit rate 11% among 1,200; in the data active = activation above about 120%;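 also: reporter induced by TNF-alpha stimulation; 100% = median of stimulated DMSO wells and 0% = no signal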
STAT1 act-2: STAT1 activation in STAT3 activator counter-screen | shares compounds with STAT3 act-1 | NIH 3T3 STAT1-luciferase reporter, IFN-gamma, luminescence | activation (% of control), % at 5.7 µM | hit rate 13% among 1,200;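 active = activation above the solvent-only control well mean plus 3 SD, set per screening run, cut at about 120% in these data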;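 also: 100% = IFN-gamma with DMSO median signal so 100% means no change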
Active calls of the source: *.

For O=C(O)CCCN1C(=O)/C(=C\c2ccco2)SC1=S the results were STAT3 inh 14, STAT1 act-1 86, NF-kB expr up 0.63, STAT1 blocker 13, STAT3 act-1 91 and APP 5'UTR act 13.
For O=C(NCCSc1c[nH]c2ccccc12)c1ccco1 the results were STAT3 inh -42, STAT1 act-1 109, NF-kB expr up 1.7, STAT1 blocker -10, STAT3 act-1 140*, APP 5'UTR act -1, STAT3 act-2 121, NFkB act 2 110 and STAT1 act-2 133*.
COc1ccc(S(=O)(=O)N2Cc3ccccc3CC2C(=O)Nc2nccs2)cc1 (stereo not drawn) was read as STAT3 inh -46, STAT1 act-1 121, NF-kB expr up 1.6, STAT1 blocker -23, STAT3 act-1 140*, APP 5'UTR act 180*, STAT3 act-2 110, NFkB act 2 112 and STAT1 act-2 120.
Screening Cc1ccnc(NC(=O)CSc2nnc3c(n2)[nH]c2ccccc23)c1 returned STAT3 inh 8, STAT1 act-1 106, NF-kB expr up 0.77, STAT1 blocker -9, STAT3 act-1 96 and APP 5'UTR act 29.
`Clc1ccccc1-c1nc(N/N=C/c2cccnc2)c2ccccc2n1` gave STAT3 inh 33, STAT1 act-1 92, NF-kB expr up 0.44, STAT1 blocker 8, STAT3 act-1 75 and APP 5'UTR act 0.
Screening C(=N\c1nccs1)/c1c[nH]c2ccccc12 returned STAT3 inh -81, STAT1 act-1 89, NF-kB expr up 1.1, STAT1 blocker 13, STAT3 act-1 167*, APP 5'UTR act 5, STAT3 act-2 132, NFkB act 2 103 and STAT1 act-2 94.
`O=C(Nc1ncccn1)c1ccc([N+](=O)[O-])o1` gave STAT3 inh 28, STAT1 act-1 120, NF-kB expr up 1.6, STAT1 blocker -22, STAT3 act-1 80 and APP 5'UTR act 9.
For C=CCOC(=O)Nc1c(C(=O)OC)[nH]c2ccccc12 the results were STAT3 inh -45, STAT1 act-1 86, NF-kB expr up 0.7, STAT1 blocker 15, STAT3 act-1 148*, APP 5'UTR act -7, STAT3 act-2 150*, NFkB act 2 105 and STAT1 act-2 93.
`Cc1nc(COC(=O)c2cc(O)c3ccccc3c2O)cs1` gave STAT3 inh -51, STAT1 act-1 93, NF-kB expr up 1, STAT1 blocker 8, STAT3 act-1 140*, APP 5'UTR act 16, STAT3 act-2 127, NFkB act 2 100 and STAT1 act-2 89.
Cc1cccc(OCCCN2C(=O)C(=O)c3cc(C)ccc32)c1 was read as STAT3 inh 10, STAT1 act-1 102, NF-kB expr up 2.6, STAT1 blocker -5, STAT3 act-1 94 and APP 5'UTR act -40.
`CC(=O)c1c(-c2ccc(C)cc2)nc2c3ccccc3ccn12` gave STAT3 inh -44, STAT1 act-1 99, NF-kB expr up 0.98, STAT1 blocker -3, STAT3 act-1 142*, APP 5'UTR act 0, STAT3 act-2 143*, NFkB act 2 101 and STAT1 act-2 102.

Screens as filed in PubChem.
